Sampled rows, rich in hits. Any-hit rate of the full collection: about 3.2%.
PfHsp90 yeast 2 = reduces growth (ATP signal) of yeast expressing P. falciparum Hsp90; S. cerevisiae expressing PfHsp90, BacTiter-Glo ATP, 48 h; yeast lacking PDR1 and PDR3 efflux regulators; inhibition, % at 9.4 µM; hit rate 0.32% among 310,000;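 active means every replicate shows inhibition above about 80%, whatever the replicate mean, limit read from the data; inconclusive means mean inhibition reaches the set limit but some replicate falls short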;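 further: 0% = DMSO neutral controls and 100% = 20 µM radicicol positive controls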
DENV2 CPE = inhibitors of DENV2 cytopathic effect | DENV2-infected cells, cytopathic effect rescue, plate reader | CPE inhibition, % at 9.99 µM | hit rate 1.7% among 350,000 | AID 651640; in the data active means CPE inhibition above about 20%, passing the limit was not always enough; inconclusive means no clear call, values can overlap the other calls; tested in BHK-21 cells;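 further: 0% = median of neutral control wells and 100% = median of positive control wells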
Ecoli rRNA inh = inhibitors of bacterial rRNA selective over humanized ribosomes | E. coli WT GFP vs humanized-ribosome RFP mutants, fluorescence, 24 h; stronger effect = lower value; DMSO median 0, no signal -100 | GFP signal change (wild-type ribosome), % (test concentration not listed) | hit rate 1.6% among 350,000 | AID 720706;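 active means significant combined selectivity score with lowered wild-type GFP, culture density cut under 30%, mutant RFP and density less affected; inactive means any of these conditions unmet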
S100A4 inh HTS = blocks human S100A4 binding to myosin IIA peptide. P26447. inhibition, % at 10.7 µM. S100A4/TAMRA-MyoIIA peptide fluorescence polarization. hit rate 0.14% among 360,000;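 active means mean inhibition of at least 70% across replicates, with every replicate also reaching that level; inconclusive means mean inhibition reaches 70% but some replicates fall short; inactive means mean inhibition below 70%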
Target sequence (P26447 whole entry, looked up): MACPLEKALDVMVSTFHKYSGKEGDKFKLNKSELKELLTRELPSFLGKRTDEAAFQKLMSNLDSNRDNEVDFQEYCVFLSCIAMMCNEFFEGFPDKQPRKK
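Compound dosing: one dose per compound; test system: human S100A4 monomer with TAMRA-labelled myosin IIA peptide; probe or stimulus: TAMRA-labelled myosin IIA heavy-chain peptide probe, 5 nM; medium: HEPES buffer with Ca2+, pH 7.2; schedule: 5 min incubation before reading; benchmarks: neutral control DMSO, positive control TFP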
AF4-AF9 inh = inhibitors of human MLL-AF4/AF9 interaction. inhibition, % at 10 µM. hit rate 0.47% among 350,000. AlphaScreen, biotin-AF4 peptide binding to FLAG-AF9. AID 651704. P42568;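 active means every replicate reaching a set inhibition limit, whatever the replicate mean, cut at about 25% in these data; inconclusive means mean inhibition reaches that limit but some replicates miss it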;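 further: 0% = plate neutral control median and 100% = total signal loss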
Target sequence (P42568 whole entry, looked up): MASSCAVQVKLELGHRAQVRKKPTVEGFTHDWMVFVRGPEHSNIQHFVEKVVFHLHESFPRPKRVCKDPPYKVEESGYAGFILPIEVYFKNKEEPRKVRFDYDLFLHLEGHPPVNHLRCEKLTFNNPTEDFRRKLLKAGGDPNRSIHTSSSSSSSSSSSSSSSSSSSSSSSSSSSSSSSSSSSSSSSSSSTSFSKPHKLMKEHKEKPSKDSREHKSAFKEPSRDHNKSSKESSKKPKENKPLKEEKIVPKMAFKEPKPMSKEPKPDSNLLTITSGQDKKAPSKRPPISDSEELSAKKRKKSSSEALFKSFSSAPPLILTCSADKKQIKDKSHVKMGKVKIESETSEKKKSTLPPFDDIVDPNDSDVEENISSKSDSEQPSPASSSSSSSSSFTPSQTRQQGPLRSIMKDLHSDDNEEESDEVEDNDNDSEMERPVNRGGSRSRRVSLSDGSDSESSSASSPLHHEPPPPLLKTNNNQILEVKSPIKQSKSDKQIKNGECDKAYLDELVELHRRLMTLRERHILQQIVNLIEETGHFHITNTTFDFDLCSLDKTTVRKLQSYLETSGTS
Cneo AK release = Cryptococcus neoformans lysis via adenylate kinase release; hit rate 0.2% among 360,000; C. neoformans lysis, adenylate kinase release luminescence, 4 h; normalised: neutral wells 0, clomiphene wells 100; lysis activity, % at 15 µM; AID 651654;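 active means mean lysis activity across replicates of at least 80%, whatever share of replicates individually reach that level; inactive means mean lysis activity below 80%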
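Material – log-phase Cryptococcus neoformans yeast cells · Input – 5 × 10^6 yeast cells/mL · Medium – fresh YPD growth medium · Doses – single compound concentration per well · Timing – static 4 h at 37 °C with compound, 1 h detection · Detection – adenylate kinase release luminescence · Read-out – signal increase indicating cell lysis · Control set – Clomiphene as positive lysis control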
The depositor's hits bear a star; u = inconclusive; x = no result shown.

SMILES	PfHsp90 yeast 2	DENV2 CPE	Ecoli rRNA inh	S100A4 inh HTS	AF4-AF9 inh	Cneo AK release
O=[N+]([O-])c1ccccc1S(=O)(=O)Nc1ccc(S(=O)(=O)Nc2nccs2)cc1	-1	u	13	-4	13	-9
CO[C@@H]1CN(C)C(=O)c2cc(NC(=O)Nc3ccccc3Cl)ccc2OC[C@@H](C)N(S(=O)(=O)CC(F)(F)F)C[C@H]1C	x	1	-8	3	2	-2
C[C@H](CO)N1C[C@H](C)[C@H](CN(C)Cc2ccc(-c3ccccc3)cc2)Oc2c(NS(=O)(=O)c3cccs3)cccc2C1=O	x	-6	1	-7	-3	0
COCC(C)n1c(C)cc(C(=O)CSc2nnnn2-c2ccc(O)cc2)c1C (stereo not drawn)	-23	4	-28*	0	9	0
Cc1ccccc1S(=O)(=O)N1CCCCN2[C@H](C1)[C@@H](c1ccc(-c3cncnc3)cc1)[C@@H]2CO	x	-9	-5	-16	-6	1
C[C@H](CO)N1C[C@H](C)[C@@H](CN(C)S(=O)(=O)c2cccs2)Oc2c(NC(=O)c3ccncc3)cccc2C1=O	-1	1	0	-12	0	2
C[C@H](CO)N1C[C@H](C)[C@H](CN(C)Cc2ccc(C(F)(F)F)cc2)Oc2ccc(NC(=O)Cn3cnnn3)cc2C1=O	x	-2	3	14	0	-13
C[C@@H]1CN([C@@H](C)CO)C(=O)c2cccc(NC(=O)NC3CCCCC3)c2O[C@H]1CN(C)C(=O)Nc1ccc(F)cc1	x	0	0	7	-3	8
C[C@@H]1CN([C@H](C)CO)C(=O)Cc2cc(NS(=O)(=O)c3ccc(F)cc3)ccc2O[C@H]1CN(C)C(=O)Nc1cccc2ccccc12	x	0	-2	-3	2	-10
Oc1c(CN2CCOCC2)cc(COCc2ccccc2)c2cccnc12	24	x	x	x	x	6
CCN(C(=O)COC(=O)c1n[nH]c2ccccc12)C1CCS(=O)(=O)C1 (stereo not drawn)	-16	x	11	3	6	1
CC(C)NC(=O)Nc1ccc2c(c1)C(=O)N([C@H](C)CO)C[C@H](C)[C@H](CN(C)CC1CC1)OCCCC[C@@H](C)O2	x	107*	2	2	0	-1
CO[C@@H]1CN(C)C(=O)c2ccc(NS(=O)(=O)c3ccccc3)cc2OC[C@H](C)NC[C@H]1C	x	0	2	-14	-4	2
O=C(c1ccc(N2CCCCC2)c([N+](=O)[O-])c1)N1CCN(S(=O)(=O)c2ccccc2)CC1	-11	-1	-16	-1	8	x
O=C(COC(=O)c1ccc(CO)cc1)Nc1ccc2ccccc2c1	28	8	4	-2	-4	0
CCOc1ccc(-c2cc(N)n(S(=O)(=O)c3ccc(OC)c(OC)c3)n2)cc1	0	8	7	-3	44*	1
CN(C)C(=O)C[C@H]1CC[C@@H]2[C@H](COc3ccc(NC(=O)c4ccc(F)cc4)cc3C(=O)N2C)O1	x	-1	1	15	-1	1
CCC(=O)Nc1ccc2c(c1)C(=O)N(C)[C@@H]1CC[C@@H](CC(=O)NCC3CCCCC3)O[C@@H]1CO2	x	-1	2	6	0	2
O=C(N/N=C/c1c[nH]c2ccccc12)c1cccs1	x	46*	-11	-3	11	0
O=C(C[C@H]1CC[C@@H](NC(=O)c2ccc3c(c2)OCO3)[C@@H](CO)O1)NC1Cc2ccccc2C1	x	1	0	14	-1	1
O=c1cc2oc3cc(O)c(O)cc3c(-c3ccccc3[N+](=O)[O-])c-2cc1O	83*	6	-38	-2	3	-6
C[C@H]1CN([C@@H](C)CO)C(=O)c2cccc(NS(=O)(=O)c3ccc(Cl)cc3)c2O[C@@H]1CN(C)C(=O)Nc1ccc(C(F)(F)F)cc1	x	5	-5	-28	-4	-5
O=C1Nc2ccc(F)cc2C12Nc1ccccc1-c1nnc(SCc3ccccc3)nc1O2 (stereo not drawn)	22	0	-17*	-3	5	1
C[C@@H]1CN([C@H](C)CO)C(=O)c2cc(NC(=O)CCC(F)(F)F)ccc2O[C@@H](C)CCCCO[C@@H]1CN(C)C(=O)c1ccncc1	x	17	2	x	x	89*
O=C(CCN1C(=O)/C(=C\c2cccs2)SC1=S)NC1=NCCS1	-19	-3	9	5	-2	7
SMILES	PfHsp90 yeast 2	DENV2 CPE	Ecoli rRNA inh	S100A4 inh HTS	AF4-AF9 inh	Cneo AK release
COc1ccc(CNc2nc(SCC(=O)NCc3ccco3)nc3ccccc23)cc1	1	5	-31*	3	-5	1
C[C@@H]1CCCCO[C@@H](CN(C)Cc2ccc(C(F)(F)F)cc2)[C@@H](C)CN([C@H](C)CO)C(=O)c2cc(NC(=O)c3ccccc3)ccc2O1	x	25*	-2	-3	2	-1
CCCC#Cc1cnc2c(c1)C(=O)N([C@H](C)CO)C[C@@H](C)[C@@H](CN(C)C(=O)NC1CCCC1)O2	x	45*	7	4	-3	-8
CC(C)NC(=O)N(C)C[C@H]1Oc2ccc(N(C)C)cc2CC(=O)N([C@@H](C)CO)C[C@H]1C	x	0	0	-8	0	-1
Cc1noc(C)c1S(=O)(=O)Nc1ccc2c(c1)CC(=O)N([C@H](C)CO)C[C@H](C)[C@@H](CN(C)C(=O)Nc1ccc(C(F)(F)F)cc1)O2	x	-4	2	4	0	0
C[C@@H]1CN([C@H](C)CO)C(=O)c2cc(NC(=O)CCCN(C)C)ccc2O[C@@H]1CN(C)S(=O)(=O)c1ccc(F)cc1	x	17	2	-2	-1	-1
C[C@H]1CN([C@@H](C)CO)C(=O)c2cc(NS(=O)(=O)c3ccc(Cl)cc3)ccc2O[C@@H]1CN(C)S(=O)(=O)c1cccs1	x	39*	-1	-4	-2	-4
CCC(=O)Nc1ccc2c(c1)OC[C@H](C)N(C(=O)CC)C[C@H](C)[C@@H](OC)CN(C)C2=O	x	35*	2	-9	-3	x
O=C(NCCc1c[nH]c2ccccc12)/C(=C\c1cccnc1)NC(=O)c1ccccc1Br	-19	41*	-10	-3	2	-1
O=c1cc(OCc2ccccc2)cc[nH]1	-2	-2	1	0	75*	2
CC(C)c1cn(CC[C@H]2CC[C@H](NC(=O)Nc3cc(Cl)cc(Cl)c3)[C@H](CO)O2)nn1	x	-6	-9	-7	0	-3
CC(C)C[C@H]1CNC(=S)N1C[C@H]1CCCN1C[C@H](CC(C)C)N1C[C@H](Cc2ccc(O)cc2)N(CCc2ccccc2)C1=S	x	39*	3	-3	5	1

High-throughput results from PubChem BioAssay.
